For data set [1], the system named is T98G. Put plainly: Induction of apoptosis in human T98G cells at 1 to 50 uM after 48 hrs by propidium iodide staining based flow cytometric analysis. The data set is classed as functional, cell-based. The method, boiled down:
(§1)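 Cells treated 1−50 μM for 24 or 48 h, washed in PBS, resuspended in 0.1% sodium citrate, 0.1% Triton X-100, 50 μg/mL propidium iodide, 30 min at 4 °C in dark. Nuclei analyzed by flow cytometry, DNA on log scale, debris gated out; percent hypodiploid (sub-G1) nuclei reported. Three experiments in triplicate.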
(In general: In flow cytometry, cells or beads pass a laser one at a time.)

Data set [2] deals with U-87 MG. Put plainly: Induction of apoptosis in human U87MG cells at 1 to 50 uM after 48 hrs by propidium iodide staining based flow cytometric analysis. Conditions: U-87MG ATCC. The data set is classed as functional, cell-based. In short, it runs like this: as §1
The test system of data set [3] is T98G. Put plainly: Induction of cell cycle arrest in human T98G cells assessed as accumulation at S phase at 1 to 20 uM after 48 hrs by flow cytometric analysis. The class given is functional, cell-based. The method, boiled down:
(§2)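 2 × 10^5 cells per dish exposed 48 h (1−20 μM per legend); harvested, fixed in cold 70% ethanol at −20 °C, stained with propidium iodide plus RNase A (100 U/mL) 30 min at room temperature; percentage in G1, S, G2/M by flow cytometry. Three experiments in triplicate.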

Data set [4] has as its system U-87 MG. The data set can be described thus: Induction of cell cycle arrest in human U87MG cells assessed as accumulation at G2/M phase at 1 to 20 uM after 48 hrs by flow cytometric analysis. The class given is functional, cell-based. Conditions: U-87MG ATCC. The method, boiled down: as §2
Data set [5] is described as follows: Cytotoxicity against normal human astrocytes assessed as decrease in cell viability after 48 hrs by MTT assay. The class given is cell-based. Conditions: astrocyte. In short, it runs like this: (§3)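 Cells (T98G, U87-MG, NHA; 3 × 10^4 per well) plated, next day exposed to serial dilutions (1−50 μM) for 48 h at 37 °C, 5% CO2. MTT (5 mg/mL) added for 3 h; crystals solubilized in 50% DMF/20% SDS pH 4.5; OD at 620 nm. Viability = % of DMSO (0.1% final) controls. Means ± SEM, three experiments in triplicate.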
Background: Tetrazolium assays rely on reduction of a dye to a coloured formazan, in cell work by metabolically active cells.

Data set [6] relates to U-87 MG. Put plainly: Induction of cell cycle arrest in human U87MG cells assessed as accumulation at G0/G1 phase at 1 to 20 uM after 48 hrs by flow cytometric analysis. The class given is functional, cell-based. Conditions: U-87MG ATCC. In short, it runs like this: as §2
Another data set has as its system U-87MG ATCC. The data set can be described thus: Anticancer activity against human U87MG cells assessed as decrease in cell viability at 50 uM after 48 hrs by MTT assay. The data set is classed as functional, cell-based. In short, it runs like this:
as §3

Data set [7] deals with U-87 MG. The data set can be described thus: Induction of cell cycle arrest in human U87MG cells assessed as accumulation at S phase at 1 to 20 uM after 48 hrs by flow cytometric analysis. The class given is functional, cell-based. Conditions: U-87MG ATCC. The method, boiled down:
as §2

The subject of data set [8] is T98G. Put plainly: Induction of cell cycle arrest in human T98G cells assessed as accumulation at G0/G1 phase at 1 to 20 uM after 48 hrs by flow cytometric analysis. The data set is classed as functional, cell-based. In short, it runs like this: as §2
For data set [9], the system named is T98G. Put plainly: Induction of cell cycle arrest in human T98G cells assessed as accumulation at G2/M phase at 1 to 20 uM after 48 hrs by flow cytometric analysis. The class given is functional, cell-based. The method, boiled down:
as §2

The test system of data set [10] is T98G. The data set can be described thus: Anticancer activity against human T98G cells assessed as decrease in cell viability at 50 uM after 48 hrs by MTT assay. The data set is classed as functional. In short, it runs like this:
as §3

Calls of active or inactive are those of the source. The calls are words filed in the database; no cut-off is given here.

Consider `CC(C)=CCC1C(=O)C(C(=O)CC(C)C)=C(O)C(O)(CC=C(C)C)C1=O` (stereo unspecified) [HUMULONE], for which the result in the data set on T98G [1], in the data set with U-87 MG [2], in the data set on T98G [3], in the data set with U-87 MG [4], in the data set with U-87 MG [6] and in the data set with U-87MG ATCC was inactive. Also, the result in the data set with U-87 MG [7], in the data set with T98G [8], with T98G [9] and with T98G [10] was inactive. For the same molecule, the Activity result in data set [5] is on record as “Non-toxic”.

(Values after ChEMBL document CHEMBL1932940, “Xanthohumol induces apoptosis in human malignant glioblastoma cells by increasing reactive oxygen species and activating MAPK pathways” (J Nat Prod, 2011).)
